{"data": "Assay results collected from several papers", "target": "LIM domain kinase 1 (LIMK1, Homo sapiens, UniProt P53667)"}
{"SMILES": "C#Cc1cc(-c2cc(Nc3nc(N[C@@H](C)c4ccc(F)cn4)ncc3Cl)n[nH]2)ccc1C=O", "test": "enzyme activity, inhibitor", "conditions": "0.2 µM", "quantity": "inhibition", "value": "24.2%"}
{"SMILES": "C1=C/COCc2cc(ccc2OCCN2CCCC2)Nc2nccc(n2)-c2cccc(c2)COC/1", "test": "binding", "conditions": "0.1 µM", "quantity": "remaining binding", "value": "82%"}
{"SMILES": "CO[C@@H]1[C@H](N(C)C(=O)c2ccccc2)C[C@H]2O[C@]1(C)n1c3ccccc3c3c4c(c5c6ccccc6n2c5c31)C(=O)NC4", "test": "enzyme activity, inhibitor", "conditions": "1 µM", "quantity": "inhibition", "value": "12%"}
{"SMILES": "CC(C)S(=O)(=O)c1ccc2nccc(Nc3ccc4sc(C5CCCC5)nc4c3)c2c1", "test": "enzyme activity, inhibitor", "conditions": "1 µM", "quantity": "activity vs control", "value": "82%"}
{"SMILES": "CN1CCN(C(=O)c2ccc(NC(=O)Nc3ccc(N(C)c4ccnc(Nc5ccc(CS(C)(=O)=O)cc5)n4)cc3)cc2)CC1", "test": "binding, competition with immobilised ligand", "conditions": "1 µM", "quantity": "remaining binding", "value": "61%"}
{"SMILES": "CCCCC(=O)Nc1ccc(-c2ccc3ncn(CCC)c(=O)c3c2)cn1", "test": "binding, competition with immobilised ligand", "conditions": "0.5 µM", "quantity": "remaining binding", "value": "96%"}
{"SMILES": "C=CC(=O)N1CCC[C@@H](n2nc(-c3ccc(Oc4ccccc4)cc3)c3c(N)ncnc32)C1", "test": "enzyme activity, inhibitor", "conditions": "1 µM", "quantity": "inhibition", "value": "76%"}
{"SMILES": "C[C@H]1CC[C@H](n2c3cnccc3c3cnc(Nc4ccc5c(n4)CCN(C(=O)CO)C5)nc32)CC1", "test": "binding, competition with immobilised ligand", "conditions": "1 µM", "quantity": "remaining binding", "value": "98%"}
